# Assays:
# Assay type in all cases: functional
# [1] = organism: Mus musculus; assay: Analgesic activity in mice; parameters: concentration or dose not given beside the values
# Outline: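 Female albino mice (22 ± 2 g, local breed), groups of eight, dosed orally at 100 mg/kg as a suspension in 5% gum arabic syrup. After 1 h, 3% acetic acid was given ip at 300 mg/kg. Stretches were counted over 10 min, starting 5 min after injection. Percent activity = |n − n'|/n × 100 against syrup-only controls (n = 6).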
# [2] = system: Mus musculus; assay: Antiinflammatory activity against CPE in mice following peroral administration of 30 mg/kg; conditions: route oral
# Outline: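 Female albino mice (22 ± 2 g), six per group, dosed orally. After 60 min, 0.01 mL of 2% carrageenan was injected subcutaneously into the right hind paw plantar surface. Edema was read with a dial thickness gauge 3 h later. ED50 was given in mg/kg po with 95% confidence limits.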
# [3] = system: Mus musculus; assay: The compound was evaluated for inhibition of edema induced by PGE at […]
# Outline: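 Mice, six per group, dosed orally at 100 mg/kg. After 60 min, PGE2 (20 μg/0.01 mL) was injected subcutaneously into the right hind paw plantar surface. Edema was measured with a dial thickness gauge and the effect expressed as percent inhibition.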
# [4] = system: Mus musculus; assay: Gastric ulcerogenic activity at a dose of 100 mg/kg
# Outline: (§1)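 Mice fasted 24 h with water available. Compound in methyl cellulose vehicle given by oral gavage at 0.5 mL/100 g body weight. Animals were killed after 4 h and stomachs examined for lesions under a dissecting microscope. Read-out: ulcer incidence per group of 8 and lesion length (mm/mouse ± SE).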
# [5] = system: Mus musculus; assay: Gastric ulcerogenic activity at a dose of 300 mg/kg: group of 8 mice were considered for the test; outline: as §1
# [6] = system: Mus musculus; assay: The compound was evaluated for inhibition of edema induced by histamine at 10 mg/mL
# Outline: (§2)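 Female albino mice (22 ± 2 g, local breed), six per group, housed in eights with free food and water, acclimatised at least 2 days. Compound given orally at 100 mg/kg; 60 min later 0.01 mL of the phlogistic agent (histamine or serotonin) injected subcutaneously into the right hind paw plantar surface. Paw edema measured with a dial thickness gauge; effect expressed as percent inhibition.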
# [7] = system: Mus musculus; assay: Intestinal ulcerogenic activity at a dose of 100 mg/kg: group of 8 mice were considered for the test
# Outline: (§3)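 Fed animals were gavaged with compound on 3 consecutive days and killed 24 h after the last dose. Intestines were examined for ulcers. Read-out: ulcer incidence per group of 8 and lesion length (mm/mouse ± SE).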
# [8] = system: Mus musculus; assay: Inhibitory activity against carrageenan induced paw edema in mice; parameters: concentration or dose not given beside the values
# [9] = system: Mus musculus; assay: Intestinal ulcerogenic activity at a dose of 100 mg/kg; outline: as §3
# [10] = system: Mus musculus; assay: Intestinal ulcerogenic activity at a dose of 30 mg/kg: group of 8 mice were considered for the test; outline: as §3
# [11] = system: Mus musculus; assay: Intestinal ulcerogenic activity at a dose of 300 mg/kg; outline: as §3
# [12] = system: Mus musculus; assay: The compound was evaluated for inhibition of edema induced by arachidonic acid at 1 mg/mL
# Outline: (§4)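 Mice, six per group, dosed orally at 100 mg/kg. After 60 min, 0.01 mL of phlogistic agent (arachidonic acid or bradykinin) was injected subcutaneously into the right hind paw plantar surface. Edema was measured by dial thickness gauge and the effect expressed as percent inhibition.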
# [13] = system: Mus musculus; assay: Gastric ulcerogenic activity at a dose of 30 mg/kg: group of 8 mice were considered for the test; outline: as §1
# [14] = system: Mus musculus; assay: Gastric ulcerogenic activity at a dose of 30 mg/kg; outline: as §1
# [15] = system: Mus musculus; assay: The compound was evaluated for inhibition of edema induced by bradykinin at 100 ug/mL; outline: as §4
# [16] = system: Mus musculus; assay: Gastric ulcerogenic activity at a dose of 300 mg/kg; outline: as §1
# [17] = system: Mus musculus; assay: Intestinal ulcerogenic activity at a dose of 30 mg/kg; outline: as §3
# [18] = system: Mus musculus; assay: The compound was evaluated for inhibition of edema induced by serotonin at 250 ug/mL; outline: as §2
# [19] = system: Mus musculus; assay: Gastric ulcerogenic activity at a dose of 100 mg/kg: group of 8 mice were considered for the test; outline: as §1
# [20] = system: Mus musculus; assay: Intestinal ulcerogenic activity at a dose of 300 mg/kg: group of 8 mice were considered for the test; outline: as §3
smiles,measurement,setting,value
O=C(c1ccccc1Cl)c1cc2oc(=O)n(CCc3ccncc3)c2cc1Cl,Analgesic activity,[1],92.61%
same,ED50,[2],30 mg/kg
same,Inhibition,[3],55%
same,Lesion length,[4],0 mm mice-1
same,Ulcer incidence,[5],1 number/group
same,Inhibition,[6],9.3%
same,Ulcer incidence,[7],0 number/group
same,Inhibition,[8],49.6%
same,Lesion length,[9],0 mm mice-1
same,Ulcer incidence,[10],0 number/group
same,Lesion length,[11],0.4 mm mice-1
same,Inhibition,[12],43%
same,Ulcer incidence,[13],0 number/group
same,Lesion length,[14],0 mm mice-1
same,Inhibition,[15],12%
same,Lesion length,[16],0.4 mm mice-1
same,Lesion length,[17],0 mm mice-1
same,Inhibition,[18],8.4%
same,Ulcer incidence,[19],0 number/group
same,Ulcer incidence,[20],0 number/group

# — ChEMBL document CHEMBL1125427, “Synthesis of 3-(2-pyridylethyl)benzoxazolinone derivatives: potent analgesic and antiinflammatory compounds inhibiting prostaglandin E2” (1992)
